Screens from PubChem.
TAG inh = triacylglycerol accumulation inhibition; H9c2 cells, Nile Red lipid (TAG) fluorescence; cells loaded with 200 µM oleic acid; inhibition, % at 12.5 µM; 230,000 tested, 0.66% active;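 active = pattern-corrected inhibition of lipid staining of at least 50% with the nuclear-stain viability signal not falling by more than 50%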;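 note: 0% = DMSO wells and 100% = triacsin C control wells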
T cruzi repl = T. cruzi replication inhibition | T. cruzi beta-gal in NIH3T3, luminescence, 90 h | inhibition, % (no concentration beside the values) | AID 1885 | 300,000 tested, 1.4% active;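 active = mean inhibition across valid replicates above about 55%, limit read from the data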;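 note: signal also drops with host cell toxicity which is not excluded here; 0% = plate median of DMSO wells and 100% = zero luminescence signal; higher percent means less beta-gal luminescence so fewer parasites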
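Incubation – ≥90 h infection period, 3 h prior cell attachment · System – NIH/3T3 fibroblasts plus reporter T. cruzi · Doses – compound pinned at 50 nL/well, DMSO · Read-out basis – percent inhibition of parasite-derived β-gal signal · Signal – luminescent β-galactosidase signal after 60 min lysis · Also added – 5000 T. cruzi trypomastigotes/well · Medium – Low-serum DMEM with 2% FBS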
MIN6 prolif = inducers of beta-cell replication in MIN6 cells | MIN6 cells proliferation, ATPlite luminescence, 48 h; cells starved in 0.2% serum; 100% = growth in 10% serum | proliferation, % at 10 µM | 330,000 tested, 0.29% active;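 active = compounds whose signal lies at least 3.5 SD above the mean of all wells on their plate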;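 note: 0% = DMSO-treated cells in low-serum medium and 100% = 10% serum control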
Rev-erbA mod = modulates human Rev-erb alpha binding to DNA | AID 1259318 | activity, % at 10 µM | 370,000 tested, 0.79% active | P20393 | Rev-erbα–FITC-DNA binding, fluorescence polarization, 90 min;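 active = activity above about 14%, limit read from the data; passing the limit was not always enough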;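 note: 0% = DMSO wells with 35 nM protein and 100% = DMSO wells with 750 nM protein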
Target sequence (P20393 whole entry, looked up): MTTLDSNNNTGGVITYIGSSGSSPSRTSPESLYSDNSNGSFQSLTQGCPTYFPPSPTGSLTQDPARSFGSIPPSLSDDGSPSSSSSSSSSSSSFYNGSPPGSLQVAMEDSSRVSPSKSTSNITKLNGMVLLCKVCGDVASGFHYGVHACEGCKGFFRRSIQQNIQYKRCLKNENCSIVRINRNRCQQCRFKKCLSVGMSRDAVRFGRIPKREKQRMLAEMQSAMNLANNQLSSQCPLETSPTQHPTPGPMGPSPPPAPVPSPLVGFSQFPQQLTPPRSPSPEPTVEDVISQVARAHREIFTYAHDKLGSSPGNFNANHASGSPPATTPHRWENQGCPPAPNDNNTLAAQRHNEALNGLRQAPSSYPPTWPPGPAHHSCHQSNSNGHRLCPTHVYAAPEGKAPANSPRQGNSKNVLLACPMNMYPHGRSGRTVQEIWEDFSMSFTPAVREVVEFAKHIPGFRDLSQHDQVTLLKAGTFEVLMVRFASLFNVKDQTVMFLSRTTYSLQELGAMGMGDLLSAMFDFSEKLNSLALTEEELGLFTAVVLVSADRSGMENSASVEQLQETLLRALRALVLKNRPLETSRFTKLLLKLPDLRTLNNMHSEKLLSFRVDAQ
PG9 binder = binds the HIV-1 gp120 antibody PG9. TR-FRET gp120-PG9 antibody binding. inhibition, % at 6.7 µM. 360,000 tested, 0.43% active. AID 624416; in the data active = inhibition above about 8.5%
hiPSC survival = increases survival of single human iPS cells; hiPSC single-cell survival, ATPlite luminescence; 100% = ROCK inhibitor wells, 0% = DMSO; survival enhancement, % at 20 µM; 360,000 tested, 0.044% active; in the data active = survival enhancement above about 18%;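 note: cells exposed to compounds for 16 hours before the ATP read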
Rev-erbA confirm = Rev-erb alpha (human) modulation, hit confirmation. 3,000 tested, 61% active. shares compounds with Rev-erbA mod. activation, % at 25 µM. Rev-erb alpha FITC-DNA binding, fluorescence polarization, 90 min;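 active = activation at or above a set limit, or at least 3 SD above the negative control mean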;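 note: 0% = 35 nM protein with DMSO and 100% = 750 nM protein high control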
RORg counter = RORgamma DNA-binding activity, dose-response counter-screen | shares compounds with Rev-erbA mod | purified RORgamma protein-FITC-DNA binding, fluorescence polarization | IC50, µM | 910 tested, 8% active | AID 1259320;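 active = Compounds whose fitted half-maximal concentration for disrupting protein-DNA binding is below 10 micromolar; the record names Rev-erb in its text, so the target is in doubt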
* marks the source's active call; other numbers are inactive results; i = inactive; . = no result shown. Most compounds without a hit are left out; they make up all but 2.9% or so of the library.

SMILES	TAG inh	T cruzi repl	MIN6 prolif	Rev-erbA mod	PG9 binder	hiPSC survival	Rev-erbA confirm	others
CCOC(=O)C1(CC2CCCCO2)CCN(C(=O)Nc2cccc(SC)c2)CC1 (stereo unspecified)	9	-14	-2	-5	-4	-4	.
C=CCc1c(C)c(C#N)c2nc3ccccc3n2c1N1CCCCC1	8	10	-1	43*	-3	0	6
Cc1ccc(/C=C/c2ccc(N(C)C)cc2)[n+](C)c1	.	61*	-5	37*	-20	0	50*	RORg counter=i
O=C(CN1CCOCC1)Nc1cccc(C(=O)Nc2cccc(C(F)(F)F)c2)c1	-2	3	1	-1	-2	0	.
Cc1cc2n(n1)C(c1cn(-c3ccccc3)nc1C)Nc1ccccc1-2 (stereo unspecified)	.	21	0	29*	0	-2	5
CCN1C(=O)/C(=C2\SC(N3CCOCC3)=NC2=O)c2ccccc21	.	0	1	4	-5	-1	.
COC(=O)c1ccsc1NC(=O)c1ccc2c(c1)OCCO2	8	-15	1	8	0	-1	.
CCOC(=O)c1c(-c2ccc(C)cc2)csc1NC(=O)c1ccc(N2C(=O)CCC2=O)cc1	5	-3	2	22	-3	1	.
NS(=O)(=O)c1ccc(CCNC(=O)c2ccc(Cn3c(=O)[nH]c4ccccc4c3=O)cc2)cc1	13	-9	-2	19*	8	3	1
Cc1cc2oc(=O)cc(C)c2cc1NC(=O)CCl	6	-5	-4	-3	1	0	.
CCCCCCCCCCCCCCCC(=O)OCC(O)[C@H]1OC(=O)C(O)=C1O (stereo partly specified)	.	.	.	0	.	.	.
CC(=O)Nc1ccc(Nc2cc(C)nc3c(-c4ccc(Cl)cc4)c(C)nn23)cc1	13	46	-4	19*	0	-2	7
O=C(COc1ccc(Cl)cc1)Nc1cccc(-c2ccc(N3CCOCC3)nn2)c1	-1	16	-5	20*	5	0	12
O=[N+]([O-])c1ccc(Nc2ccccc2O)c2nonc12	-6	-4	-4	32*	-17	0	20*
CCOC(=O)CC(NC(=O)c1ccccc1)c1ccc(OC)cc1 (stereo unspecified)	-3	-2	-5	-6	0	0	.
COc1ccc(/C=C(\NC(=O)c2ccc(OC)c(OC)c2)C(=O)N2CCN(C)CC2)cc1	.	0	-5	1	1	0	.
CCOc1ccc(NC(=O)CNC(=O)c2nn(-c3ccc(OC)cc3)c(=O)c3ccccc23)cc1	.	-5	0	32*	4	1	11
CCOC(=O)c1cnc2cc(-c3ccc(Cl)cc3)nn2c1N	.	-4	1	20*	1	1	0
CS(=O)(=O)N1CCN(c2ccccc2NC(=O)c2ccc([N+](=O)[O-])o2)CC1	28	49	-5	-7	0	-3	.
CN(Cc1ccccc1)C(=O)c1cnc(Cc2c[nH]c3ccccc23)c(I)c1	6	.	.	16*	1	1	3
COC(=O)c1ccc(Cn2ccc3ccc(-c4ccc5ccn(C(=O)c6cccc(OC)c6)c5c4)cc32)cc1	.	.	.	40*	.	.	52*	RORg counter=>40
CC(=O)n1cc([C@@H]2C=C(C(=O)N3CCOCC3)O[C@H](OCc3ccc(CO)cc3)C2)c2ccccc21	-11	26	1	-4	-2	1	.
CN(C)c1cc(Nc2ccc(O)cc2)c([N+](=O)[O-])c2nonc12	-19	-8	-3	9	1	0	.
CSc1nnc(-c2cccn(Cc3ccccc3)c2=O)o1	3	-5	-2	-4	-2	2	.
Cc1ccc(S(=O)(=O)N2CCN(c3ncnc4scc(-c5ccccc5)c34)CC2)cc1	6	.	-5	-4	-1	0	.
